# Reference: ChEMBL document CHEMBL1127020, “3-Quinolinecarboxamides. A series of novel orally-active antiherpetic agents” (1993)
# Activity calls are given as the source filed them. The calls are words filed in the database; no cut-off is given here.
# Experiments:
# Human alphaherpesvirus 2 [1] = assay: (§1) In vitro minimum inhibitory concentration against herpes simplex virus-2 (HSV-2) by plaque-reduction assay in vero cells; type: functional, organism-based
# In short: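 Vero monolayers (2 days old, confluent; Hank's MEM + 5% inactivated FCS, 37 °C, 2% CO2) infected with ~80 PFU; after 1-h adsorption, overlay of M199/5% FCS with 1:150 human immune serum globulin plus serial 2-fold compound dilutions (1:200 from DMSO). 3 d incubation, glutaraldehyde fix, crystal violet stain, plaque count. MIC = lowest concentration giving 50% plaque reduction; mean of ≥2 experiments.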
# Human alphaherpesvirus 2 [2] = assay: In vitro maximum tolerated level against herpes simplex virus-2 (HSV-2) by plaque-reduction assay in vero cells; type: functional
# Human alphaherpesvirus 2 [3] = assay: as §1; type: functional
# Human alphaherpesvirus 2 [4] = assay: In vivo maximum tolerated dose against herpes simplex virus-2 (HSV-2) by oral administration in female mice; type: functional
MIC (Human alphaherpesvirus 2 [1]),MIC (Human alphaherpesvirus 2 [3]),Structure (SMILES),MTL (Human alphaherpesvirus 2 [2]),MTD (Human alphaherpesvirus 2 [4])
inactive,,CCn1cc(C(N)=O)c(=O)c2ccc(I)cc21,>100 µg/mL,
inactive,,CCn1cc(C(N)=O)c(=O)c2ccccc21,50 µg/mL,
inactive,,CCn1cc(C(N)=O)c(=O)c2ccc(-c3ccc(N)cc3)cc21,6.25 µg/mL,
inactive,,CCn1cc(C(N)=O)c(=O)c2ccc(-c3ccccc3)cc21,50 µg/mL,
inactive,,CCn1cc(C(N)=O)c(=O)c2ccc(-n3ccnc3)cc21,50 µg/mL,
inactive,,NC(=O)c1cn(-c2ccc(F)cc2)c2cc(Br)ccc2c1=O,6.25 µg/mL,
,> 100 µg/mL,CCC(=O)c1c(O)c2ccc(-c3ccncc3)cc2n(-c2ccc(F)cc2)c1=O,,
,,Oc1nc2c(O)c3ccc(-c4ccncc4)cc3n(-c3ccc(F)cc3)c-2n1,>100 µg/mL,
,11 µg/mL,NC(=O)c1c(O)c2ccc(-c3ccncc3)cc2n(-c2ccc(F)cc2)c1=O,>100 µg/mL,
inactive,,CCn1cc(C(N)=O)c(=O)c2ccc(F)cc21,50 µg/mL,
inactive,,CCn1c(C)c(C(N)=O)c(=O)c2ccc(-c3ccncc3)cc21,50 µg/mL,
inactive,,CCn1cc(C(=O)NCCO)c(=O)c2ccc(-c3ccncc3)cc21,25 µg/mL,
inactive,,CCn1cc(C2=NCCN2)c(=O)c2ccc(-c3ccncc3)cc21,>100 µg/mL,
inactive,,CCn1cc(C(=O)O)c(=O)c2ccc(-c3ccncc3)cc21 [ROSOXACIN],>200 µg/mL,
inactive,,CCn1cc(C(=O)N(C)C)c(=O)c2ccc(-c3ccncc3)cc21,>100 µg/mL,
inactive,,CCn1cc(C(N)=O)c(=O)c2ccc(Cl)cc21,>100 µg/mL,
inactive,,CCCn1cc(C(N)=O)c(=O)c2ccc(-c3ccncc3)cc21,6.25 µg/mL,
inactive,,NC(=O)c1csc2cc(-c3ccncc3)ccc2c1=O,>100 µg/mL,
inactive,,CCn1cc(C2=NCCO2)c(=O)c2ccc(-c3ccncc3)cc21,12.5 µg/mL,
inactive,,CCn1cc(C#N)c(=O)c2ccc(-c3ccncc3)cc21,100 µg/mL,
inactive,,CCn1cc(C(N)=O)c(=O)c2ccc(-c3cnc(C)s3)cc21,>100 µg/mL,
inactive,,CC(C)(C)c1ccc(-n2cc(C(N)=O)c(=O)c3ccc(-c4ccncc4)cc32)cc1,>25 µg/mL,
inactive,,CCn1cc(C(=O)NCCN)c(=O)c2ccc(-c3ccncc3)cc21,>100 µg/mL,
,,NC(=O)c1c(O)c2ccc(-c3ccncc3)cc2n2c1nc1ccccc12,0.4 µg/mL,
inactive,,NC(=O)c1cnc2cc(-c3ccncc3)ccc2c1O,12.5 µg/mL,
inactive,,NC(=O)c1cn(-c2ccc(F)cc2)c2cc(Cl)ccc2c1=O,>12.5 µg/mL,
inactive,,CCn1cc(C(=O)NOC)c(=O)c2ccc(-c3ccncc3)cc21,25 µg/mL,
inactive,,CCn1cc(C(N)=O)c(=O)c2ccc(-c3ccc([N+](=O)[O-])cc3)cc21,>100 µg/mL,
inactive,,CCn1cc(C(=O)NCCN(C)C)c(=O)c2ccc(-c3ccncc3)cc21,>100 µg/mL,
inactive,,NC(=O)c1cn(CCO)c2cc(-c3ccncc3)ccc2c1=O,50 µg/mL,

Structure (SMILES),MIC (Human alphaherpesvirus 2 [1]),MIC (Human alphaherpesvirus 2 [3]),MTL (Human alphaherpesvirus 2 [2]),MTD (Human alphaherpesvirus 2 [4])
CCn1cc(C(N)=O)c(=O)c2ccc(N3CCN(C)CC3)cc21,inactive,,50 µg/mL,
CCn1c(N)c(C(N)=O)c(=O)c2ccc(-c3ccncc3)cc21,,9 µg/mL,>12.5 µg/mL,>100 mg/kg
